Experimental findings from ChEMBL document CHEMBL1777787, “Identification of 4H,6H-[2]benzoxepino[4,5-c][1,2]oxazoles as novel squalene synthase inhibitors” (Bioorg Med Chem Lett, 2011) are described below.

Broadly, the IC50 is the concentration that inhibits the measured activity by half. The term inhibition in vivo denotes the change of the read-out against control, counted positive when it falls.

Each structure is given as a SMILES string.

One series concerns the target T1, Squalene synthase (Homo sapiens, UniProt P37268).
T1 sequence (P37268 whole entry): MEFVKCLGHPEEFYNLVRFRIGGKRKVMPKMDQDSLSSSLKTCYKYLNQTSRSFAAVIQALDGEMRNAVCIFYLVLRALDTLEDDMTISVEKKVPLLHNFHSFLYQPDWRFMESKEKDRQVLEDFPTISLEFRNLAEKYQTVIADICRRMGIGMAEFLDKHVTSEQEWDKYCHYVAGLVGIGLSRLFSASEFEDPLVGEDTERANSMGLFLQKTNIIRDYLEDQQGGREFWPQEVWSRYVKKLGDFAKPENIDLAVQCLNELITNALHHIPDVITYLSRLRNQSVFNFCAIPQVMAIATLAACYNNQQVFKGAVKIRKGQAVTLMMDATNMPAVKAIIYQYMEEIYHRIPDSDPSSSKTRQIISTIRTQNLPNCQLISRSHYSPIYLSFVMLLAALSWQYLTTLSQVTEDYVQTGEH
Put plainly: Inhibition of recombinant squalene synthase assessed as conversion of trans,trans-[1-3H]farnesyl pyrophosphate to [3H]squalene after 10 mins by liquid scintillation counting. The gist of the method: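 Recombinant SQS in 1 mM NADPH, 5 mM DTT, 10% PBS, 10 mM sodium fluoride and 0.5 mM MgCl₂, pH 7.5. Compounds were added from DMSO at defined concentrations. The reaction was started with farnesyl pyrophosphate plus 0.2 nM trans,trans-[1-³H]-farnesyl pyrophosphate, run 10 min at 37 °C, then extracted with chloroform/methanol. IC50 values are means of three experiments.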

The nature of series [1]: Stability in human liver microsomes assessed as compound remaining after 60 mins. It counts as ADME, Microsome. The settings on record: read-out: Stability.
The subject of series [2] is Mus musculus. Put plainly: In vivo inhibition of squalene synthase in NMRI mouse assessed as inhibition of hepatic [14C]cholesterol biosynthesis at 3 mg/kg, po measured after 1 hr by liquid scintillation counting.
The test system of series [3] is Mus musculus. Kind of series: In vivo inhibition of squalene synthase in NMRI mouse assessed as inhibition of hepatic [14C]cholesterol biosynthesis at 1 mg/kg, po measured after 1 hr by liquid scintillation counting.

Turning to `COc1cccc([C@H]2O[C@H](CC(=O)O)C(=O)N(CC(C)(C)CO)c3ccc(Cl)cc32)c1OC`, the IC50 on Squalene synthase came out at 223 nM.
On to `COc1cccc([C@@H]2O[C@@H](CC(=O)O)c3noc(C(C)C)c3-c3ccc(Cl)cc32)c1OC`, for which the IC50 at Squalene synthase was determined as 1420 nM.
Take `COc1cccc([C@H]2O[C@H](CC(=O)N3CCC(CC(=O)O)CC3)C(=O)N(CC(C)(C)CO)c3ccc(Cl)cc32)c1OC`: in series [1], the remaining at 1 h came to 37%. Also, the half-maximal inhibitory concentration (IC50) at Squalene synthase is 260 nM.
On to `COc1cccc([C@H]2O[C@H](CC(=O)N3CCC(CC(=O)O)CC3)c3noc(C(C)C)c3-c3ccc(Cl)cc32)c1OC`, for which the inhibition in vivo at 3 mg/kg with Mus musculus [2] was 80%. For the same molecule, the remaining at 1 h in series [1] amounted to 91%. At Squalene synthase, the IC50 was found to be 131 nM.
As for `COc1cccc([C@H]2O[C@H](CC(=O)N3CCC(CC(=O)O)CC3)C(=O)N(CC(C)(C)COC(C)=O)c3ccc(Cl)cc32)c1OC` [LAPAQUISTAT ACETATE], in the series on Mus musculus [2], the inhibition in vivo at 3 mg/kg was 73%. Moreover, the inhibition in vivo at 1 mg/kg in the series on Mus musculus [3] turned out to be 59%. Besides, in series [1], the remaining at 1 h stood at 7%. In addition, the IC50 on Squalene synthase was determined as 213 nM.
With `COc1cccc([C@H]2O[C@H](CC(=O)O)c3noc(C(C)C)c3-c3ccc(Cl)cc32)c1OC`, the inhibition in vivo at 3 mg/kg in the series on Mus musculus [2] is 58%. The remaining at 1 h in series [1] turned out to be 100%. Further, on Squalene synthase, the half-maximal inhibitory concentration (IC50) amounted to 56 nM.
Turning to `COc1cccc([C@H]2O[C@H](CC(=O)N3CC[C@@H](O)C3)c3noc(C(C)C)c3-c3ccc(Cl)cc32)c1OC`, the IC50 on Squalene synthase was determined as 162 nM.
Take `COc1cccc(C2OC(CC(=O)O)c3noc(C(C)C)c3-c3ccc(Cl)cc32)c1OC` (single isomer, unassigned; enantiomer 3): the inhibition in vivo at 3 mg/kg in the series on Mus musculus [2] came to 31%. In addition, the remaining at 1 h in series [1] was 64%. Further, on Squalene synthase, the IC50 was found to be 169 nM.
Regarding `COc1cccc(C2OC(CC(=O)O)c3noc(C(C)C)c3-c3ccc(Cl)cc32)c1OC` (single isomer, unassigned; enantiomer 2), on Squalene synthase, the half-inhibitory concentration (IC50) was determined as 5500 nM.
For the molecule `COc1cccc([C@H]2O[C@H](CC(=O)N3CCC(C(=O)O)CC3)c3noc(C(C)C)c3-c3ccc(Cl)cc32)c1OC`, the half-maximal inhibitory concentration (IC50) on Squalene synthase amounted to 112 nM.
